Most compounds without a hit are left out; they make up all but 2.5% or so of the library.
PRMT1 inh: PRMT1 methyltransferase inhibitors, primary screen, biochemical, fluorescence polarization; Protein arginine N-methyltransferase 1 (Homo sapiens), Q99873; recombinant PRMT1, activity-based probe fluorescence polarization; inhibition, % at 2.79 µM; actives 1.3% (n = 370,000); AID 652257, 2013;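 active = inhibition above about 21% made by adding two undisclosed values, limit read from the data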
HTRA1 inhibitor: HTRA1 serine protease inhibitors, primary screen, biochemical, fluorescence polarization, HTS. inhibition, % at 5.96 µM. Q92743. AID 504803, 2011. actives 0.5% (n = 340,000). recombinant HTRA1, FP-rhodamine activity-based probe; in the data active = inhibition above about 36%
ABHD4 inh: ABHD4 inhibitors, primary screen, biochemical, fluorescence polarization, mouse; (Lyso)-N-acylphosphatidylethanolamine lipase (Mus musculus), Q8VD66; purified mABHD4, FP-Rh probe fluorescence polarization; inhibition, % at 8.92 µM; actives 0.54% (n = 370,000);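 active = inhibition exceeding the mean over every tested compound plus 3 SD, cut at about 30% in these data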
Target sequence (Q8VD66 whole entry, looked up): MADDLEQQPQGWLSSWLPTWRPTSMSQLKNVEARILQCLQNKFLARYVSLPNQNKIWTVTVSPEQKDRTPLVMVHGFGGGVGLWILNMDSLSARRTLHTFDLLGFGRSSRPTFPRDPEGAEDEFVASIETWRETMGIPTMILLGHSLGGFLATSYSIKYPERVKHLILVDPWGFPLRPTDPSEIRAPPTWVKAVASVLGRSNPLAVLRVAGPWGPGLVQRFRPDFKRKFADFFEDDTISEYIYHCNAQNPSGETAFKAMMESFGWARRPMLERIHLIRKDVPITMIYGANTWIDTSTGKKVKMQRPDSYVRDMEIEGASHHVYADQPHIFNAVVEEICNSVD
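Assay system: mouse ABHD4 enzyme, wild type / Also added: fluorescent activity-based probe FP-Rh / Doses: single nominal dose of 8.92 µM, 0.89% DMSO final / Timing: 45 min compound pre-incubation plus 60 min probe step, 25 °C / Signal: FP readout, ex 525 nm / em 598 nm / Control set: S159A mutant/DMSO as 100%, compound-well median as 0%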
SIAE primary: human SIAE inhibitors, primary screen, biochemical, fluorescence polarization, FP-Rh probe, 1536-well HTS. Sialate O-acetylesterase (Homo sapiens), Q9HAT2. SIAE FP-Rh probe binding. inhibition, % at 9.66 µM. actives 0.69% (n = 370,000). AID 1053197, 2014;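 active = inhibition above a cutoff: mean of compounds within the control limits plus 3 SD of those, cut at about 17% in these data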
TCR CD3 inh: inhibitors of human TCR-CD3 interaction, primary screen, biochemical, fluorescence, TAMRA-labeled TCR probe; T-cell receptor (TCR); inhibition, % at 9.4 µM; actives 0.37% (n = 360,000); AID 651800, 2012;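 note: recombinant mutant TCR 2C K166C tagged with TAMRA read by polarization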
BSA probe FL: compounds interfering with TAMRA-BSA probe, counter-screen for TCR-CD3 interaction inhibitor project, biochemical, fluorescence, TAMRA-labeled BSA; shares compounds with TCR CD3 inh; TAMRA-labeled BSA probe fluorescence counterscreen; inhibition, % at 9.4 µM; actives 10% (n = 1,200); AID 652035, 2013; in the data active = inhibition above about 23%
TCR-CD3 inh conf: TCR-CD3 interaction inhibitors, retest, confirmation, biochemical, fluorescence, TAMRA-labeled TCR probe; shares compounds with TCR CD3 inh; TAMRA-labeled TCR probe fluorescence binding assay; inhibition, % at 9.4 µM; actives 48% (n = 1,200)
Numbers stand for hits; 0 = inactive; - = no result shown. Cut-off read from the data, not from the text of the source, unless noted: active = inhibition above about 19%; inactive = the rest.

SMILES	PRMT1 inh	HTRA1 inhibitor	ABHD4 inh	SIAE primary	TCR CD3 inh	BSA probe FL	TCR-CD3 inh conf
OCc1nc2ccccc2n1CCc1ccccc1	0	0	0	0	23.2	0	0
COc1ccc(C(=O)NNC(=O)c2ccc3ccccc3c2O)cc1	0	0	0	0	38	0	38
COC(=O)CCC(=O)OC1(C)C(=O)C2=CN(CCc3c[nH]c4ccccc34)C(c3ccc(OC)cc3)=CC2=C(Br)C1=O (stereo not given)	-	0	-	-	-	-	-
CN(c1ccccc1)S(=O)(=O)c1ccc(Cl)c(C(=O)Nc2ccc(-c3nc4ccccc4[nH]3)cc2)c1	0	0	0	0	59.9	26.9	54.3
COC(=O)c1cccc(C23CC4(C2)[C@H](CN(Cc2cccnc2)[C@@H]4c2ccccc2)C3c2ccccc2)c1 (stereo not given in full)	0	0	0	0	0	-	-
COc1ccc(C(=O)CSc2nnc(-c3cccc(Cl)c3)n2Cc2ccco2)cc1	0	-	0	0	-	-	-
COc1ccc(-c2cn(-c3ccc(Cl)cc3)c3[n+]2CCCCC3)cc1	0	0	0	0	33.8	0	0
CCN(CC(=O)Nc1ccc(OC)cc1)C(=O)c1ccc2c(c1)NC(=O)CS2	0	0	0	0	0	-	-
CCOc1ccccc1/C=N/NC(=O)c1cccc(S(=O)(=O)N(CC)CC)c1	0	0	0	0	0	-	-
O=C(Nc1ccc(Cl)cc1)Nc1ccc(Cl)c(Cl)c1	0	-	0	0	22.1	0	19.2
Cn1c(SCc2ccccc2)nccc1=O	0	0	0	0	0	-	-
Cc1cccc(NC(=O)NNC(=O)c2ccc3ccccc3c2O)c1	0	0	0	0	33	0	29
C=Cc1c(C)c2cc3[nH]c(cc4nc(cc5nc(cc1[nH]2)C(C)=C5CCC(=O)O)C(CCC(=O)O)=C4C)c(C)c3C=C	27	69	70	75	37	0	19
COc1ccc(C2=NN(C(=O)COc3ncnc4ccccc34)C(c3ccco3)C2)cc1 (stereo not given)	0	0	0	0	0	-	-
NS(=O)(=O)c1cccc(NC(=O)COC(=O)c2cc(-c3ccc(Cl)cc3)nc3ccccc23)c1	0	0	0	0	81	0	35
CN1CCn2cnc(C(=O)N[C@@H](Cc3ccccc3)C(=O)OC(C)(C)C)c2C1=O	0	0	0	0	0	-	-
O=C(c1ccccc1)c1ccc2nc(-c3ccc(NC(=O)c4ccccc4Br)cc3)[nH]c2c1	0	0	0	0	33.6	0	0
O=C(NCc1cccc(F)c1)C1CCC(=O)N(C2CC2)C1 (stereo not given)	0	0	0	0	0	-	-
CC(=O)OCC(=O)C1CCC2C3CC=C4CC(O)CCC4(C)C3CCC12C (stereo not given)	0	0	0	0	0	-	-
OCCN1CCN(CC(O)COc2ccc(C34CC5CC(CC(C5)C3)C4)cc2)CC1 (stereo not given)	0	0	0	0	0	-	-
CN(C)S(=O)(=O)c1cccc(NC(=O)COC(=O)c2cn(-c3ccccc3)nc2-c2ccccc2)c1	0	0	0	0	31	0	0
COC(=O)CNC(c1ccccc1)c1cc(Br)ccc1NC(=O)CCN1CCOCC1 (stereo not given)	0	0	0	0	0	-	-
CC(=O)c1ccc(NC(=O)c2cc(Cl)nc3ccccc23)cc1	0	0	0	0	62.0	0	0
Nc1ccc(N(CCO)CCO)cc1	0	0	0	0	27.2	0	0
Cc1ccc(C(=O)N2CCN(c3cccc(C)c3C)CC2)o1	0	0	0	0	33	0	0
SMILES	PRMT1 inh	HTRA1 inhibitor	ABHD4 inh	SIAE primary	TCR CD3 inh	BSA probe FL	TCR-CD3 inh conf
Cc1ccc(-n2c(O)c(/C=N/NC(=O)C3COc4ccccc4O3)c3ccccc3c2=O)cc1 (stereo not given)	0	0	0	0	19.9	0	34.1
Cc1cc2c(nc1C)CCCN2Cc1ccccn1	0	-	0	0	39.5	38.7	34.3
COc1ccccc1C(=O)N1CCN(C(=O)[C@H](CCc2ccccc2)NC(=O)[C@H]2O[C@@H](n3cnc4c(N)ncnc43)[C@H](O)[C@@H]2O)CC1	0	-	0	0	0	-	-
CCOC(=O)N1CCN(S(=O)(=O)c2ccc(C(=O)NNc3nc4c(C)cc(C)cc4s3)cc2)CC1	0	-	0	0	0	-	-
C[C@H](CO)N1C[C@H](C)[C@@H](CN(C)S(=O)(=O)c2ccccc2)Oc2ccc(NC(=O)Nc3ccc(C(F)(F)F)cc3)cc2C1=O	0	0	0	0	28	0	0
CC(OC(=O)c1ccc2c(c1)OCO2)C(=O)NC1CCCCC1 (stereo not given)	0	0	0	0	0	-	-
Cc1ccc(NC(=O)C(OC(=O)c2ccc(NC(N)=O)cc2)c2ccccc2)cc1Cl (stereo not given)	0	0	0	0	46	0	32
CCCS(=O)(=O)N1CCCC(C(=O)NCCCN(Cc2ccccc2)C(C)C)C1 (stereo not given)	0	0	0	0	65	0	0
O=C(Nc1ccncc1)C1COc2ccccc2O1 (stereo not given)	0	0	0	0	0	-	-
Cc1c(NC(=S)N/N=C/c2ccc([N+](=O)[O-])cc2O)c(=O)n(-c2ccccc2)n1C	0	0	0	0	23.8	0	0
COc1ccc(C(=O)C=CNNC(=O)c2ccc(Cl)cc2)cc1	0	0	0	0	21.7	0	24.4
O=C(CC1C(=O)NCCN1Cc1cccc(F)c1)NCCCCCN1CCOCC1 (stereo not given)	0	0	0	0	19.6	0	0
Nn1c(SCC(=O)Nc2nccs2)nnc1-c1ccccn1	0	0	0	0	0	-	-
Cc1ccc(Cn2cc(CN(C(C)(C)C)S(=O)(=O)c3ccccc3Br)nn2)cc1	0	-	0	0	-	-	-
CCN(c1ccccc1)S(=O)(=O)c1cc(NC(=O)CSc2n[nH]c(=O)[nH]c2=O)ccc1Cl	0	0	0	0	65.8	23.1	55.7
CCOC(=O)NC(=O)/C(C#N)=C\Nc1ccc(Cl)cc1Cl	0	0	0	0	0	-	-
O=C(NNC(=O)c1cccc2ccccc12)c1ccc(-c2ccccc2)cc1	0	0	0	0	0	-	-
O=C(CCC(=O)N1CCN(C2c3ccccc3-c3ccccc32)CC1)Nc1nnc(C(F)(F)F)s1	0	-	0	0	-	-	-
COc1ccc(S[C@]2(C(=O)N3CCN(C(C)=O)CC3)CC(=O)N(C(=O)CCc3ccccc3)[C@@H]2c2ccc(OC)cc2)cc1	0	-	0	0	-	-	-
O=C(Nc1ccc2c(c1)OCO2)C1COc2ccccc2O1 (stereo not given)	0	0	0	0	48	0	0

Screening data: PubChem BioAssay, The Scripps Research Institute Molecular Screening Center
